# Screens as filed in PubChem BioAssay.
# TRPC4 inh = inhibitors of mouse TRPC4 channel; Q9QUQ5; HEK293 TRPC4beta/mu-opioid, DAMGO-evoked Fluo4 calcium flux; hits give low values; B-score at 10 µM; 300,000 tested, 0.39% active; AID 2247;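 active = B-score over 3 SD under the library average, no early fluorescence shift, positive overall ratio signal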
#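 test system = HEK293 cells with stable TRPC4beta plus mu-opioid receptor expression | detection = Fluo4 Ca2+ flux fluorescence | read-out = integrated fluorescence ratio relative to baseline, converted to per-well B score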
# TRPC4 act = activators of mouse TRPC4 channel; HEK293 TRPC4beta/mu-opioid, Fluo4 calcium fluorescence; hits give high values; B-score at 10 µM; Q9QUQ5; 310,000 tested, 0.49% active;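 active = B-score above 5 SD of library B-scores, and initial fluorescence ratio not above library mean plus 5 SD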;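 note: positive B-score marks a calcium rise read as TRPC4 activation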
#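 Technique: kinetic Fluo4 calcium fluorescence; Test system: TRPC4beta and mu-opioid receptor HEK293 stable cells; Measure: B-scored integrated calcium fluorescence ratio; Benchmarks: low control buffer alone, high control maximal DAMGO; Schedule: 45 min room-temperature Fluo4 loading, 110 s read.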
# TRPC6 inhibitor = inhibitors of mouse TRPC6 channel | Q61143 | HEK293-TRPC6, membrane potential dye, ACh-evoked depolarization; hits give low values | B-score at 10 µM | 310,000 tested, 1.1% active | AID 2553;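 active = B-score under library mean minus 3 SD, initial fluorescence not abnormally high, positive integrated signal ratio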;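 note: B-score derived from integrated fluorescence ratio over the kinetic read; more negative B-score means stronger inhibition of depolarization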
# TRPC4 potent = allosterically enhances the mouse TRPC4 cation channel. Q9QUQ5. B-score at 10 µM. HEK293 TRPC4beta/mu-opioid, DAMGO EC20, Fluo-4 Ca2+ flux; hits give high values. AID 2227. 310,000 tested, 0.42% active;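 active = B-score of calcium response area above 5 SD of library B-scores, with initial fluorescence ratio within 5 SD of library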;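 note: B-score of integrated fluorescence ratio over time as area under calcium response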
# TRPC6 act = mouse TRPC6 channel activation; Q61143; HEK293-TRPC6 membrane potential dye fluorescence; hits give high values; B-score at 10 µM; 310,000 tested, 0.13% active; AID 2550;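 active = B-score of the integrated fluorescence ratio above library mean plus 3 SD, and starting fluorescence ratio within library mean plus 5 SD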;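 note: higher score means more depolarization so channel activation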
# The depositor's hits bear a star; i = inactive; . = no result shown. Sampled rows, rich in hits. Any-hit rate of the full collection: about 2.3%.
SMILES,TRPC4 inh,TRPC4 act,TRPC6 inhibitor,TRPC4 potent,TRPC6 act
Cc1cc(Cl)c(OCCOCCN2CCNCC2)c(Cl)c1,i,62*,i,i,i
COc1ccc(C(CNC(=O)CCOc2ccccc2)N(C)C)cc1 (centres undefined),i,154*,i,i,i
O=[N+]([O-])c1ccc(/C=N/Nc2nc(NCc3ccccc3)nc(N3CCOCC3)n2)cc1,i,i,i,i,i
O=C(COC(=O)c1cccc([N+](=O)[O-])c1)c1ccc2c(c1)OCO2,-7*,i,i,i,i
NS(=O)(=O)c1ccc(CCNC(=O)C(=O)NCC2OCCN2S(=O)(=O)c2ccc(F)cc2)cc1 (centres undefined),i,i,i,i,i
Cc1cc(NS(=O)(=O)c2ccc(NC(=O)COc3ccc(Cl)c(C)c3)cc2)no1,-6*,i,i,i,i
CCN1CCN(c2ccc(S(=O)(=O)N3CCOCC3)cc2NC(=O)C(C)Oc2cccc(Cl)c2)CC1 (centres undefined),i,101*,i,i,i
O=C(CC1CCCCC1)c1c(O)c2ccccc2oc1=O,i,99*,i,i,i
Cc1ccccc1NC(=S)NCC(c1cccnc1)N(C)C (centres undefined),i,136*,i,i,i
CCc1c(C)c(C#N)c2nc3ccccc3n2c1Cl,i,i,i,i,i
Cc1c(C(=O)OCCOc2ccc(Br)cc2)sc(=S)n1C,i,i,i,11*,i
CC(=O)N1CCCN(Cc2cn(-c3cccc(C)c3)nc2-c2cccc(F)c2)CC1,i,i,i,i,i
CCn1c(N2CCN(CC(=O)Nc3cccc(C)c3C)CC2)nc2ccccc21,i,147*,i,i,i
Cc1nc(Cl)c(Cl)n1CCOc1ccccc1,-8*,i,i,i,i
CCn1c(N2CCN(C(=O)Nc3ccc(F)cc3)CC2)nc2ccccc21,i,118*,i,i,i
CC1(C)C(=O)OC(C(=O)c2ccc(C(C)(C)C)cc2)C(C)(C)C1=O (centres undefined),i,i,i,13*,i
Cc1ccc(NC(=O)CNc2ccccc2CN(C)C2CCCCC2)cc1,-6*,i,i,i,i
COc1cccc(/C=N/NC(=O)CN(CCc2ccccc2)S(=O)(=O)c2ccc(NC(C)=O)cc2)c1,i,i,i,i,i
O=C(NC1CCCCC1)N1CCN(c2ccccc2)CC1,i,i,i,i,i
Cn1c(NCc2ccccc2O)nc2ccccc21,-6*,i,i,i,i
c1ccc(Nc2nc(N3CCOCC3)nc(N3CCOCC3)n2)cc1,i,i,i,i,i
CC(=O)N1N=C(c2ccc(Br)cc2)OC1(C)CC(=O)Nc1ccccc1 (centres undefined),i,i,i,15*,i
O=C(/C=C/c1ccc(Cl)cc1)NCCN1CCOCC1,i,i,i,i,i
CCc1ccc(CNC(=O)CCc2cn(C)c3ccccc23)cc1,i,i,i,i,i
CC1(c2ccccc2)NC(=O)N(CC(=O)N2CCN(S(=O)(=O)c3cccc([N+](=O)[O-])c3)CC2)C1=O (centres undefined),i,i,i,i,i
SMILES,TRPC4 inh,TRPC4 act,TRPC6 inhibitor,TRPC4 potent,TRPC6 act
CC1(C)CC(Nc2ccc(Nc3ccccc3)cc2)CC(C)(C)N1,i,i,i,i,i
CN1CCN(S(=O)(=O)c2cc(Cl)c(Cl)cc2Cl)CC1,i,51*,i,i,i
O=S(=O)(c1ccc(Br)cc1Cl)N1CCN(CCO)CC1,i,83*,i,i,i
Fc1ccccc1Sc1ccccc1CNC1=NCCN1,-6*,i,i,i,i
Cc1[nH]nc(Nc2ccccc2)c1[N+](=O)[O-],i,i,i,19*,i
N=C1C(=O)OCC1c1ccccc1NC(=O)c1ccccc1 (centres undefined),i,i,i,i,i
CN(C)CCN(C(=O)c1ccc2c(c1)CCCC2)c1nc2c(F)cccc2s1,i,i,i,i,i
Nc1nc(SCCO)[nH]c(=O)c1NC(=O)c1ccccc1F,i,i,i,i,i
O=C(NC1CCCCC1)C(c1ccncc1)N(C(=O)c1csnn1)c1cccc(F)c1 (centres undefined),i,i,i,i,i
O=C(Nc1cccc(Cl)c1)c1cnn2cccnc12,.,i,i,34*,i
CCC(CC)c1nnc(NC(=O)c2c(C)nn(Cc3ccccc3Cl)c2C)s1,i,i,i,21*,i
O=C(/C=C/c1ccccc1Cl)N(c1ccccn1)C1CCCCC1,i,i,i,16*,i
Cc1sc(CO)c(Sc2ccccc2)c1C(=O)O,i,i,i,i,i
NC(=O)C1(N2CCCCC2)CCN(Cc2ccccc2Cl)CC1,i,i,i,i,i
CC1=NN(c2ccccc2)C(=O)/C1=C\c1c(C)[nH]n(-c2ccccc2)c1=O,i,i,i,i,i
CC(Oc1cccc(Cl)c1)C(=O)Nc1cc(S(=O)(=O)N2CCOCC2)ccc1N1CCCCC1 (centres undefined),i,i,i,i,i
N=c1c(C(=O)NCc2ccco2)cc2c(=O)n3ccccc3nc2n1Cc1ccc(Cl)cc1,i,i,i,13*,i
Cc1ccc(NC(=O)COC(=O)C2CC2)c(Br)c1,i,i,i,i,i
C=C(C)COc1ccc(-c2n[nH]c(C)c2-c2ccc(OC)c(OC)c2)c(O)c1,i,i,i,i,i
CC(=O)n1cc([C@H]2C=C(C(N)=O)O[C@@H](OCc3ccc(CO)cc3)C2)c2ccccc21,i,51*,i,i,i
COc1ccc(NC2CCCN(C(=O)CCc3cccc(Cl)c3)C2)cc1 (centres undefined),i,i,i,i,i
Cc1cccc(C(=O)NC(=S)NNC(=O)c2cccs2)c1,i,236*,i,i,i
O=[N+]([O-])c1cccc(S(=O)(=O)NCCc2ccccc2)c1,i,i,i,i,i
CC(=O)Nc1ccc(NC(=O)CSc2nnc(-c3cccs3)n2C)cc1,i,i,i,i,i
O=C(CSc1nnc(Cc2ccccc2)n1-c1cccc(Cl)c1)NNC(=O)Cc1ccccc1,i,i,i,i,i
